{"source": "ChEMBL document CHEMBL1122018", "about": "“Synthesis and orexigenic activity of some 1-methyl-4-piperidylidene-Substituted pyrrolo[2,1-g][3] benzazepine and dibenzocycloheptene derivatives” (1982)", "format_in_all_cases": "functional", "key": {"Felis catus [1]": {"test_system": "Felis catus", "assay": "Average food consumed at the dose of 0.063 mg/kg (po) using 10 cats per dose level at 60 min (control day/ test day); 18/98"}, "Felis catus [2]": {"test_system": "Felis catus", "assay": "Average food consumed at the dose of 0.25 mg/kg (po) using 10 cats per dose level at 180 min (control day/ test day); 25/236"}, "Felis catus [3]": {"test_system": "Felis catus", "assay": "Average food consumed at the dose of 0.25 mg/kg (po) using 10 cats per dose level at 180 min (control day/ test day); 30/169"}, "Felis catus [4]": {"test_system": "Felis catus", "assay": "Average food consumed at the dose of 0.25 mg/kg (po) using 10 cats per dose level at 180 min (control day/ test day); 41/138"}, "Felis catus [5]": {"test_system": "Felis catus", "assay": "Average food consumed at the dose of 0.063 mg/kg (po) using 10 cats per dose level at 30 min (control day/ test day); 17/57"}, "Felis catus [6]": {"test_system": "Felis catus", "assay": "Average food consumed at the dose of 0.50 mg/kg (po) using 10 cats per dose level at 30 min (control day/ test day); 13/68", "details": "dose 0.5 mg/kg", "outline": "(§1)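 Cats given test compound suspended in 1% methylcellulose, or 1% methylcellulose placebo, by gavage 30 min before a preweighed test meal. Food was offered in surplus for 3 h, and intake was found by reweighing at 30, 60 and 180 min. Ten cats per dose, each dosed no more than once weekly. Test-day intake was compared with the preceding control day by two-tailed paired t test (p < 0.05); values are mean ± SD.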"}, "Felis catus [7]": {"test_system": "Felis catus", "assay": "Average food consumed at the dose of 0.50 mg/kg (po) using 10 cats per dose level at 30 min (control day/ test day); 30/147", "details": "dose 0.5 mg/kg", "outline": "as §1"}, "Felis catus [8]": {"test_system": "Felis catus", "assay": "Average food consumed at the dose of 0.50 mg/kg (po) using 10 cats per dose level at 30 min (control day/ test day); 35/108", "details": "dose 0.5 mg/kg", "outline": "as §1"}, "Felis catus [9]": {"test_system": "Felis catus", "assay": "Average food consumed at the dose of 0.50 mg/kg (po) using 10 cats per dose level at 60 min (control day/ test day); 19/96", "details": "dose 0.5 mg/kg", "outline": "as §1"}, "Felis catus [10]": {"test_system": "Felis catus", "assay": "Average food consumed at the dose of 0.50 mg/kg (po) using 10 cats per dose level at 60 min (control day/ test day); 33/124", "details": "dose 0.5 mg/kg", "outline": "as §1"}, "Felis catus [11]": {"test_system": "Felis catus", "assay": "Average food consumed at the dose of 0.50 mg/kg (po) using 10 cats per dose level at 60 min (control day/ test day); 34/203", "details": "dose 0.5 mg/kg", "outline": "as §1"}, "Felis catus [12]": {"test_system": "Felis catus", "assay": "Average food consumed at the dose of 0.031 mg/kg (po) using 10 cats per dose level at 180 min (control day/ test day); 27/159"}, "Felis catus [13]": {"test_system": "Felis catus", "assay": "Average food consumed at the dose of 0.031 mg/kg (po) using 10 cats per dose level at 30 min (control day/ test day); 20/55"}, "Felis catus [14]": {"test_system": "Felis catus", "assay": "Average food consumed at the dose of 0.031 mg/kg (po) using 10 cats per dose level at 60 min (control day/ test day); 17/79"}, "Felis catus [15]": {"test_system": "Felis catus", "assay": "Average food consumed at the dose of 0.063 mg/kg (po) using 10 cats per dose level at 180 min (control day/ test day); 17/166"}, "Felis catus [16]": {"test_system": "Felis catus", "assay": "Average food consumed at the dose of 0.50 mg/kg (po) using 10 cats per dose level at 180 min (control day/ test day); 34/273", "details": "dose 0.5 mg/kg", "outline": "as §1"}, "Felis catus [17]": {"test_system": "Felis catus", "assay": "Average food consumed at the dose of 0.50 mg/kg (po) using 10 cats per dose level at 180 min (control day/ test day); 36/188", "details": "dose 0.5 mg/kg", "outline": "as §1"}, "Felis catus [18]": {"test_system": "Felis catus", "assay": "Average food consumed at the dose of 0.25 mg/kg (po) using 10 cats per dose level at 30 min (control day/ test day); 24/129"}, "Felis catus [19]": {"test_system": "Felis catus", "assay": "Average food consumed at the dose of 0.25 mg/kg (po) using 10 cats per dose level at 30 min (control day/ test day); 32/66", "outline": "as §1"}, "Felis catus [20]": {"test_system": "Felis catus", "assay": "Average food consumed at the dose of 0.50 mg/kg (po) using 10 cats per dose level at 180 min (control day/ test day); 16/141", "details": "dose 0.5 mg/kg", "outline": "as §1"}, "Felis catus [21]": {"test_system": "Felis catus", "assay": "Average food consumed at the dose of 0.25 mg/kg (po) using 10 cats per dose level at 60 min (control day/ test day); 25/109", "outline": "as §1"}, "Felis catus [22]": {"test_system": "Felis catus", "assay": "Average food consumed at the dose of 0.25 mg/kg (po) using 10 cats per dose level at 60 min (control day/ test day); 31/179", "outline": "as §1"}, "Felis catus [23]": {"test_system": "Felis catus", "assay": "Average food consumed at the dose of 0.25 mg/kg (po) using 10 cats per dose level at 60 min (control day/ test day); 31/66", "outline": "as §1"}, "Felis catus [24]": {"test_system": "Felis catus", "assay": "Average food consumed at the dose of 0.25 mg/kg (po) using 10 cats per dose level at 30 min (control day/ test day); 17/76"}}, "data": [{"molecule": "CN1CCC(=C2c3ccccc3C=Cc3ccc(C(=O)O)cc32)CC1", "values": [{"measurement": "Average consumed", "setting": "Felis catus [1]", "value": 94, "unit": "g"}, {"measurement": "Average consumed", "setting": "Felis catus [2]", "value": 191, "unit": "g"}, {"measurement": "Average consumed", "setting": "Felis catus [3]", "value": 133, "unit": "g"}, {"measurement": "Average consumed", "setting": "Felis catus [4]", "value": 137, "unit": "g"}, {"measurement": "Average consumed", "setting": "Felis catus [5]", "value": 68, "unit": "g"}, {"measurement": "Average consumed", "setting": "Felis catus [6]", "value": 71, "unit": "g"}, {"measurement": "Average consumed", "setting": "Felis catus [7]", "value": 116, "unit": "g"}, {"measurement": "Average consumed", "setting": "Felis catus [8]", "value": 72, "unit": "g"}, {"measurement": "Average consumed", "setting": "Felis catus [9]", "value": 94, "unit": "g"}, {"measurement": "Average consumed", "setting": "Felis catus [10]", "value": 102, "unit": "g"}, {"measurement": "Average consumed", "setting": "Felis catus [11]", "value": 160, "unit": "g"}, {"measurement": "Average consumed", "setting": "Felis catus [12]", "value": 157, "unit": "g"}, {"measurement": "Average consumed", "setting": "Felis catus [13]", "value": 68, "unit": "g"}, {"measurement": "Average consumed", "setting": "Felis catus [14]", "value": 95, "unit": "g"}, {"measurement": "Average consumed", "setting": "Felis catus [15]", "value": 159, "unit": "g"}, {"measurement": "Average consumed", "setting": "Felis catus [16]", "value": 219, "unit": "g"}, {"measurement": "Average consumed", "setting": "Felis catus [17]", "value": 149, "unit": "g"}, {"measurement": "Average consumed", "setting": "Felis catus [18]", "value": 108, "unit": "g"}, {"measurement": "Average consumed", "setting": "Felis catus [19]", "value": 68, "unit": "g"}, {"measurement": "Average consumed", "setting": "Felis catus [20]", "value": 125, "unit": "g"}, {"measurement": "Average consumed", "setting": "Felis catus [21]", "value": 90, "unit": "g"}, {"measurement": "Average consumed", "setting": "Felis catus [22]", "value": 147, "unit": "g"}, {"measurement": "Average consumed", "setting": "Felis catus [23]", "value": 86, "unit": "g"}, {"measurement": "Average consumed", "setting": "Felis catus [24]", "value": 62, "unit": "g"}]}]}
